This is a sample that favours compounds with a hit; in the whole collection about 1.6% have one here.
Tb hexokinase: blocks Trypanosoma brucei hexokinase 1 activity. AID 1430. recombinant TbHK1, G6PDH-coupled NADH A340. inhibition, % at 10 µM. actives 0.11% (n = 220,000);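 active = inhibition of 50% or more in the single-dose primary screen; inactive = inhibition below 50%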
Yeast life ext: yeast lifespan extension. S. cerevisiae growth with nicotinamide, OD615; deaD strain in restrictive glucose medium. inhibition of the nicotinamide effect, % at 10 µM. actives 0.68% (n = 130,000). AID 775;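 active = inhibition above a set limit, placed 3 SD over the median of all compounds, cut at about 26% in these data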;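 note: 0% = nicotinamide-treated wells and 100% = cells grown without nicotinamide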
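Assay system: DeaD-strain S. cerevisiae. Medium: CSMM-D glucose medium, restrictive. Reagent: nicotinamide, 1.5 mM, co-present with compound. Compound: 10 µM single point, 0.25% DMSO. Schedule: culture preincubation 4 h, compound exposure 48 h, both 30 °C. Detection: absorbance at 615 nm.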
Yeast growth inh: reduces growth of yeast BB579 in restrictive medium; S. cerevisiae BB579 growth, OD615, 48 h; inhibition, % at 10 µM; actives 0.51% (n = 140,000); AID 804;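 active = inhibition above a set limit, 3 SD over the mean compound inhibition, cut at about 44% in these data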
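Assay system: S. cerevisiae DeaD strain BB579 yeast. Medium: CSMM-D restrictive synthetic medium containing dextrose (glucose). Times: 4 h cell preincubation, 48 h compound exposure, 30 °C humidified. Signal: OD615 turbidity measurement. Benchmarks: positive control amphotericin B 10 µg/mL.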
p47phox inh: blocks human p47phox regulatory protein of NADPH oxidases. p47phox/p22phox peptide binding, fluorescence polarization, 2 h. inhibition, % at 24.7 µM. P14598. actives 0.53% (n = 220,000);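 active = inhibition above about 30%, limit read from the data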;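 note: 0% = p47phox with labelled peptide and 100% = labelled peptide alone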
Target sequence (P14598 whole entry, looked up): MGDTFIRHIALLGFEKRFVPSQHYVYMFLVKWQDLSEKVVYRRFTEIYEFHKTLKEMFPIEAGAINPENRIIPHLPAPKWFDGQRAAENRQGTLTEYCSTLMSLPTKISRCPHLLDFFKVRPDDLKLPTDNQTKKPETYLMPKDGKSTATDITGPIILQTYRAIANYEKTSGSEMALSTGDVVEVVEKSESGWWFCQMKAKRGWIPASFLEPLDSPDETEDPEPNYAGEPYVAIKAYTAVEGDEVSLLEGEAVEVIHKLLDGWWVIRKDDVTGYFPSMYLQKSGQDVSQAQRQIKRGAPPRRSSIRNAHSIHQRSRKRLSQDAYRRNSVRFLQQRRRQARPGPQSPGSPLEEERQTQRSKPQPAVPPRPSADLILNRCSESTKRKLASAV
RBBP9 inh: inhibitors of human serine hydrolase RBBP9; recombinant RBBP9, FP-Rh probe fluorescence polarization; actives 0.2% (n = 220,000); inhibition, % at 7.94 µM; O75884;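 active = inhibition above the campaign mean of all tested compounds plus 3 SD, cut at about 14% in these data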;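 note: plate controls were DMSO wells with RBBP9 for no effect and wells lacking RBBP9 protein for full effect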
Target sequence (O75884 whole entry, looked up): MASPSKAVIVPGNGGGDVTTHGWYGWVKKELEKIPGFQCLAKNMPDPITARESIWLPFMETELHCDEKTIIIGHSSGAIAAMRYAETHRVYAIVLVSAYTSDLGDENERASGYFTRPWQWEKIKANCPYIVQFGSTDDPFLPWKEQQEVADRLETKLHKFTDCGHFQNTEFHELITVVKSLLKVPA
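Test system – recombinant human RBBP9 · Input – RBBP9 2.5 µM in dispensing solution, pre-mixing · Medium – Tris buffer pH 8.0, NaCl, Pluronic · Schedule – preincubation 30 min plus labeling 45 min at 25 °C · Measured by – fluorescence polarization · Measure – % inhibition · Controls – DMSO and no-protein wells · Replicates – one well per compound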
SDO1 yeast rescue: compounds rescuing growth of sdo1-depleted yeast, bone marrow failure model | S. cerevisiae sdo1-depleted JHY4D growth rescue, OD600 30 h; active compounds read high; pdr5 snq2 efflux-pump mutant strain | z-score at 10 µM | actives 0.21% (n = 140,000) | AID 817;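 active = z-score above 3 at both the 24 hr and the 30 hr optical density reads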;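 note: z-score against mean and SD of all compound wells on the same plate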
sdo1 rescue conf: SDO1-depleted yeast growth rescue confirmation; AID 949; shares compounds with SDO1 yeast rescue; OD recovery (test concentration not listed); S. cerevisiae JHY4D (SDO1-depleted) growth rescue, OD600, 30 h; active compounds read high; efflux-deficient strain, SNQ2 and PDR5 mutated; actives 44% (n = 440);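 active = yeast growth recovered at 30 hours, either rising with dose fitted slope above 0.001 or with average optical density gain above 0.07, some results past the limit were not filed as active; inactive = growth falling with dose or no effect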;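 note: gain in OD600 from 0 h to 30 h averaged across all seven doses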
G6PDH counter: Leuconostoc glucose-6-phosphate dehydrogenase inhibition, counter-screen; shares compounds with Tb hexokinase; purified G6PDH, NADH absorbance, 1 h; inhibition, % at 10 µM; actives 7% (n = 210);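 active = at least 50% inhibition in the glucose-6-phosphate dehydrogenase coupled counterscreen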
TbHK1 confirm: confirmation of Trypanosoma brucei hexokinase 1 inhibitors; shares compounds with Tb hexokinase; actives 10% (n = 210); AID 2560; recombinant TbHK1, G6PDH-coupled NADH A340 absorbance; inhibition, % at 10 µM;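 active = inhibition of at least 50% in both of the two screening runs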;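 note: 0% and 100% set by the maximum and minimum signal control wells on each plate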
* = called active by the depositor.

Screening O=C1CSC(c2cccnc2)N1CCc1ccccn1 (stereo not drawn) returned Tb hexokinase -7, p47phox inh 1 and RBBP9 inh -9.
COc1ccccc1NC(=O)CSc1nnc(-c2ccncc2)o1 was read as Tb hexokinase -7, Yeast life ext -13, Yeast growth inh -42, p47phox inh -11, RBBP9 inh 4 and SDO1 yeast rescue 0.67.
Nc1ncnc(N2CCc3ccccc32)c1[N+](=O)[O-] was read as Tb hexokinase -6, p47phox inh -4 and RBBP9 inh -9.
Cc1cc2cc3c(cc2nc1SCC(=O)OC(C)C)OCCO3 was read as Tb hexokinase -3, Yeast life ext -23, Yeast growth inh 5, p47phox inh -4, RBBP9 inh -5, SDO1 yeast rescue 3.1* and sdo1 rescue conf 0.042.
Screening CCN1C(=O)/C(=C\c2nc3ccccc3c(=O)n2-c2ccccc2)c2ccccc21 returned Tb hexokinase -10, Yeast life ext 7, Yeast growth inh -69, p47phox inh 0, RBBP9 inh -6 and SDO1 yeast rescue -1.4.
For CN(Cc1ccccc1)C(=S)Nc1ccc(OC(F)F)cc1 the results were Tb hexokinase 1, Yeast life ext -4, Yeast growth inh 2, p47phox inh -1, RBBP9 inh -1, SDO1 yeast rescue 9.1* and sdo1 rescue conf 0.066.
For Cc1c(/C=N\NC(=O)c2cccc(F)c2)cnn1C the results were Tb hexokinase -2, Yeast life ext 7, Yeast growth inh -28, p47phox inh 6, RBBP9 inh -13, SDO1 yeast rescue 3.3* and sdo1 rescue conf 0.096*.
`COc1ccc(/C=N/NC(=S)Nc2ccccc2)cc1` gave Tb hexokinase -26, p47phox inh -9 and RBBP9 inh -2.
Screening Cc1ccc(-n2c(Cc3cccs3)nnc2SCC(=O)Nc2ccc(F)c(F)c2)cc1 returned Tb hexokinase 0, Yeast life ext -6, Yeast growth inh -40, p47phox inh 75*, RBBP9 inh -4 and SDO1 yeast rescue -1.7.
`O=C(CNC(=O)C1CCCCC1)Nc1cc(Cl)ccc1Cl` gave Tb hexokinase 0, Yeast life ext 4, Yeast growth inh -38, p47phox inh -7, RBBP9 inh -7 and SDO1 yeast rescue -0.58.
For CCOC(=O)COc1ccc(S(=O)(=O)c2ccc(OCC(=O)OCC)cc2)cc1 the results were Tb hexokinase -11, Yeast life ext 0, Yeast growth inh -20, p47phox inh 5, RBBP9 inh -3 and SDO1 yeast rescue 0.83.
Screening O=C(CN1CCN(c2cccc(Cl)c2)CC1)Nc1ccc([N+](=O)[O-])cc1C(=O)Nc1ccccc1F returned Tb hexokinase -6, Yeast life ext 1, Yeast growth inh -32, p47phox inh -7, RBBP9 inh -14, SDO1 yeast rescue 14* and sdo1 rescue conf 0.033.
Screening O=c1oc2c(O)c(O)cc3c(=O)oc4c(O)c(O)cc1c4c23 returned Tb hexokinase 66*, Yeast life ext 6, Yeast growth inh -65, p47phox inh -37, RBBP9 inh -6 and SDO1 yeast rescue -0.89.
`Cn1c(=O)[nH]c(=O)c2c1nc(N1CCCCC1)n2CCOc1ccccc1` gave Tb hexokinase 55*, Yeast life ext -1, Yeast growth inh -18, p47phox inh -2, RBBP9 inh -6, SDO1 yeast rescue -0.14, G6PDH counter 4 and TbHK1 confirm 2.
Screening O=C(NCc1ccc2c(c1)OCO2)c1cc(-c2ccc(Cl)cc2Cl)on1 returned Tb hexokinase -14, Yeast life ext -6, Yeast growth inh -41, p47phox inh 6, RBBP9 inh 3, SDO1 yeast rescue 0.92 and sdo1 rescue conf 0.024.
For Cc1ccc(C2N=C(N)Nc3nc(=O)c4ccccc4n32)cc1 (stereo not drawn) the results were Tb hexokinase -16, p47phox inh 6 and RBBP9 inh -8.
`Cc1c(S(=O)(=O)c2ccccn2)c(N)n(Cc2cccc(Cl)c2)c1C` gave Tb hexokinase -7, p47phox inh -34 and RBBP9 inh 0.
For Cc1cccc(NC(=O)c2cc(Cl)nc3ccccc23)n1 the results were Tb hexokinase -9, p47phox inh -12 and RBBP9 inh -4.
CCCCCCCCCn1c2c(c(=N)c3c1CCC3)CCCC2 was read as Tb hexokinase 11, p47phox inh -1 and RBBP9 inh 3.
COc1cc(NC(=S)NC(=O)c2ccccc2F)ccc1NC(=O)c1ccco1 was read as Tb hexokinase -7, Yeast life ext 4, Yeast growth inh -19, p47phox inh 22, RBBP9 inh 0, SDO1 yeast rescue 2.2 and sdo1 rescue conf 0.07.
For CCCCC(=O)Nc1cc(NC(=O)CC)ccc1Cl the results were Tb hexokinase 1, Yeast life ext -10, Yeast growth inh -26, p47phox inh 3, RBBP9 inh -9, SDO1 yeast rescue 3.4* and sdo1 rescue conf 0.045.
Screening Cc1cc(C)c2c(C)[nH]nc2n1 returned Tb hexokinase -1, p47phox inh -5 and RBBP9 inh 14.
For Cc1ccc(Nc2cc(=O)oc3ccccc23)c(C)c1 the results were Tb hexokinase 55*, Yeast life ext -7, Yeast growth inh -8, p47phox inh -19, RBBP9 inh -3, SDO1 yeast rescue -0.78, G6PDH counter 8 and TbHK1 confirm 4.
For O=C(NCc1ccccc1Cl)c1ccccc1CCc1ccccc1 the results were Tb hexokinase 34, Yeast life ext 32*, Yeast growth inh -29, p47phox inh -9, RBBP9 inh -4, SDO1 yeast rescue 7.1* and sdo1 rescue conf 0.082*.
